# Experimental data gathered from unrelated publications.
# Lines come from different studies, so protocols differ.
Compound,target or system,assay,test system,conditions,endpoint,value
CC(C)C[C@H](NC(=O)[C@H](CC(C)C)NC(=O)[C@H](CCCCN)NC(=O)[C@H](CCCCN)NC(=O)[C@H](CCC(=O)O)NC(=O)[C@H](CC(C)C)NC(=O)[C@H](CCCCN)NC(=O)[C@H](CCCCN)NC(=O)[C@H](CC(C)C)NC(=O)[C@H](CC(C)C)NC(=O)[C@H](CCCCN)NC(=O)[C@H](CCCCN)NC(=O)[C@H](CC(C)C)NC(=O)[C@@H](N)CC(C)C)C(N)=O,HCCC9810,"cell growth or viability, CCK-8",,,IC50,8320 nM
N=C(CC(O)c1cc2c(F)cc(F)cc2c2cc(C(F)(F)F)ccc12)Nc1cccc(F)c1 (stereo not drawn),Plasmodium falciparum,"parasite growth, ELISA",3D7,"72 h, blood stage",IC50,2.1 nM
CC(C)C[C@H](NC(=O)[C@H](CC(C)C)NC(=O)[C@H](CCCCN)NC(=O)[C@H](CCCCN)NC(=O)[C@H](CC(C)C)NC(=O)[C@H](CC(C)C)NC(=O)[C@H](CCCCN)NC(=O)[C@H](CCCCN)NC(=O)[C@H](CCC(=O)O)NC(=O)[C@H](CC(C)C)NC(=O)[C@H](CCCCN)NC(=O)[C@H](CCCCN)NC(=O)[C@H](CC(C)C)NC(=O)[C@@H](N)CC(C)C)C(N)=O,HCCC9810,"cell growth or viability, CCK-8",,,IC50,325000 nM
COc1ccc2cc1Oc1ccc(cc1)C[C@H]1c3c(cc4c(c3Oc3cc5c(cc3OC)CCN(C)[C@@H]5C2)OCO4)CCN1C,Plasmodium falciparum,parasite growth,K1,"drug-resistant strain, blood stage",IC50,91.4 nM
CCN1CCN(Cc2ccc(Nc3nc4ccc(Oc5ccnc(NC(=O)C6CCN(C)CC6)c5)cc4n3C)cc2C(F)(F)F)CC1,Plasmodium falciparum,"parasite growth, SYBR Green",DD2,blood stage,EC50,116 nM
CC(C)C[C@H](NC(=O)[C@H](CC(C)C)NC(=O)[C@H](CCCCN)NC(=O)[C@H](CCCCN)NC(=O)[C@H](CC(C)C)NC(=O)[C@H](CC(C)C)NC(=O)[C@H](CCCCN)NC(=O)[C@H](CCCCN)NC(=O)[C@H](CC(C)C)NC(=O)[C@H](CC(C)C)NC(=O)[C@H](CCCCN)NC(=O)[C@H](CCCCN)NC(=O)[C@H](CCC(=O)O)NC(=O)[C@@H](N)CC(C)C)C(N)=O,HCCC9810,"cell growth or viability, CCK-8",,,IC50,6960 nM
Cc1cccc(F)c1NC(=N)CC(O)c1cc2c(F)cc(F)cc2c2cc(C(F)(F)F)ccc12 (stereo not drawn),Plasmodium falciparum,"parasite growth, ELISA",3D7,"72 h, blood stage",IC50,13.2 nM
C[C@@H]1CC[C@H]2[C@@H](C)C(=O)O[C@@H]3O[C@@]4(C)CC[C@@H]1[C@]32OO4,Plasmodium falciparum,parasite growth,K1,"drug-resistant strain, blood stage",IC50,0.6 nM
N#Cc1ccc(NC(=N)CC(O)c2cc3c(F)cc(F)cc3c3cc(C(F)(F)F)ccc23)cc1 (stereo not drawn),Plasmodium falciparum,"parasite growth, ELISA",3D7,"72 h, blood stage",IC50,24.7 nM
CO[C@H]1/C=C/O[C@@]2(C)Oc3c(C)c(O)c4c(O)c(c(/C=N/N5CCN(C6CCCC6)CC5)c(O)c4c3C2=O)NC(=O)/C(C)=C\C=C\[C@H](C)[C@H](O)[C@@H](C)[C@@H](O)[C@@H](C)[C@H](OC(C)=O)[C@@H]1C,Plasmodium falciparum,parasite growth,DD2,"drug-resistant strain, blood stage",IC50,1980 nM
N.N.[Cl][Pt][Cl],RS4-11,"cell growth or viability, ATP luminescence",,72 h,IC50,610 nM
N=C(CC(O)c1cc2c(F)cc(F)cc2c2cc(C(F)(F)F)ccc12)Nc1ccccc1I (stereo not drawn),Plasmodium falciparum,"parasite growth, ELISA",3D7,"72 h, blood stage",IC50,10.9 nM
CC(C)C[C@H](NC(=O)[C@H](CCC(=O)O)NC(=O)[C@H](CCCCN)NC(=O)[C@H](CCCCN)NC(=O)[C@H](CC(C)C)NC(=O)[C@H](CC(C)C)NC(=O)[C@H](CCCCN)NC(=O)[C@H](CCCCN)NC(=O)[C@H](CC(C)C)NC(=O)[C@H](CC(C)C)NC(=O)[C@H](CCCCN)NC(=O)[C@H](CCCCN)NC(=O)[C@H](CC(C)C)NC(=O)[C@@H](N)CC(C)C)C(N)=O,HCCC9810,"cell growth or viability, CCK-8",,,IC50,10200 nM
CCN(CC)CCOc1ccc2c(c1)C(=O)c1cc(OCCN(CC)CC)ccc1-2,Plasmodium falciparum,parasite growth,K1,"drug-resistant strain, blood stage",IC50,500 nM
COc1cc(NC(=N)CC(O)c2cc3c(F)cc(F)cc3c3cc(C(F)(F)F)ccc23)ccc1Br (stereo not drawn),Plasmodium falciparum,"parasite growth, ELISA",3D7,"72 h, blood stage",IC50,13.6 nM
